Results published in ChEMBL document CHEMBL3779805, “Orally bioavailable pyridine and pyrimidine-based Factor XIa inhibitors: Discovery of the methyl N-phenyl carbamate P2 prime group” (Bioorg Med Chem, 2016).

Columns and labels:
[1] = Inhibition of human […] chymotrypsin assessed as reduction in release of p-nitroaniline after 10 to 120 mins by Michaelis-Menten equation analysis
Canis familiaris [2] = experiment: Half life in beagle dog plasma at 0.27 mg/kg, iv and 0.43 mg/kg, po by LC-MS/MS method; format: ADME, organism-based, Canis lupus familiaris; settings: in vivo
Method in brief: (§1)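 Dogs dosed iv and po in N-in-1 (cassette) format. The same vehicle was used for both routes: 70% water, 10% ethanol, 10% dimethylacetamide, 10% polypropylene glycol.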

Canis familiaris [3] = experiment: Clearance in beagle dog plasma at 0.27 mg/kg, iv and 0.43 mg/kg, po administered in cassette format by LC-MS/MS method; format: ADME, organism-based, Canis lupus familiaris; settings: in vivo; method in brief: as §1
Coagulation factor XI = Coagulation factor XI (Homo sapiens, UniProt P03951)
Plasma = experiment: Anticoagulant activity in human plasma assessed as concentration required for 50% increase in activated partial thromboplastin time by automated coagulation analyzer; format: functional
Method in brief: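 aPTT clotting assay in pooled normal human plasma on an automated coagulation analyzer with commercial reagents. EC1.5x is the inhibitor plasma concentration giving a 50% increase in clotting time over the no-inhibitor control.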

[4] = Oral bioavailability in beagle dog plasma at 0.43 mg/kg by LC-MS/MS method; format: ADME, organism-based, Canis lupus familiaris; method in brief: as §1
Canis familiaris [5] = experiment: Volume of distribution at steady state in beagle dog plasma at 0.27 mg/kg, iv and 0.43 mg/kg, po by LC-MS/MS method; format: ADME, organism-based, Canis lupus familiaris; settings: in vivo; method in brief: as §1
[6] = AUC in beagle dog plasma at 0.2 mg/kg, iv and 0.2 mg/kg, po by LC-MS/MS method; format: ADME, organism-based, Canis lupus familiaris; method in brief: as §1
Canis familiaris [7] = experiment: (§2) Clearance in beagle dog plasma at 0.2 mg/kg, iv and 0.2 mg/kg, po administered in cassette format by LC-MS/MS method; format: ADME, organism-based, Canis lupus familiaris; settings: in vivo; method in brief: as §1
[8] = Oral bioavailability in beagle dog plasma at 0.2 mg/kg by LC-MS/MS method; format: ADME, organism-based, Canis lupus familiaris; method in brief: as §1
[9] = biological target: Vitamin K-dependent protein C (Homo sapiens, UniProt P04070); experiment: Inhibition of human activated protein C assessed as reduction in release of p-nitroaniline after 10 to 120 mins by Michaelis-Menten equation analysis
Method in brief: (§3)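 Purified human enzymes with commercial synthetic peptide substrates. IC50 from 4–11 inhibitor concentrations, run in duplicate at a fixed substrate concentration (standard error <20%). Ki = IC50/(1+S/Km), assuming competitive inhibition.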

[10] = biological target: Tissue-type plasminogen activator (Homo sapiens, UniProt P00750); experiment: Inhibition of human TPA assessed as reduction in release of p-nitroaniline after 10 to 120 mins by Michaelis-Menten equation analysis; method in brief: as §3
Coagulation factor IX = Coagulation factor IX (Homo sapiens, UniProt P00740); experiment: Inhibition of human coagulation factor 9a assessed as reduction in release of p-nitroaniline after 10 to 120 mins by Michaelis-Menten equation analysis; method in brief: as §3
Prothrombin = Prothrombin (Homo sapiens, UniProt P00734); experiment: Inhibition of human coagulation thrombin assessed as reduction in release of p-nitroaniline after 10 to 120 mins by Michaelis-Menten equation analysis; method in brief: as §3
Trypsin = Trypsin (Homo sapiens, UniProt P07477+P07478+P35030); experiment: Inhibition of human coagulation trypsin assessed as reduction in release of p-nitroaniline after 10 to 120 mins by Michaelis-Menten equation analysis; format: protein assay; method in brief: as §3
Coagulation factor VII = biological target: T1, Coagulation factor VII (Homo sapiens, UniProt P08709); experiment: Inhibition of human coagulation factor 7a assessed as reduction in release of p-nitroaniline after 10 to 120 mins by Michaelis-Menten equation analysis; method in brief: as §3
T1 sequence (P08709 whole entry): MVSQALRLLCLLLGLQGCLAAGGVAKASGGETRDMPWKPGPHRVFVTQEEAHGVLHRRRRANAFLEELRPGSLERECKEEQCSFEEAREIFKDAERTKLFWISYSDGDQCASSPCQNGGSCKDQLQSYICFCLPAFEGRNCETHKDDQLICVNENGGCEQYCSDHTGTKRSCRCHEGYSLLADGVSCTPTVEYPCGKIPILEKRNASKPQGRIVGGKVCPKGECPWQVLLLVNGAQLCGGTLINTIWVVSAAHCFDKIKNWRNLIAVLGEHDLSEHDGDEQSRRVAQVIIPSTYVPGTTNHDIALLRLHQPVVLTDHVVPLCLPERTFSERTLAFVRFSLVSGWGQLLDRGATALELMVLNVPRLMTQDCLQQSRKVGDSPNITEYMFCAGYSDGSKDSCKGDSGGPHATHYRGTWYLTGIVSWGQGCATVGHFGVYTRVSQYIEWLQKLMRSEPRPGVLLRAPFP

Plasma kallikrein = Plasma kallikrein (Homo sapiens, UniProt P03952); experiment: Inhibition of human plasma kallikrein assessed as reduction in release of p-nitroaniline after 10 to 120 mins by Michaelis-Menten equation analysis; format: cell-free; method in brief: as §3
[11] = biological target: Urokinase-type plasminogen activator (Homo sapiens, UniProt P00749); experiment: Inhibition of human urokinase assessed as reduction in release of p-nitroaniline after 10 to 120 mins by Michaelis-Menten equation analysis; method in brief: as §3
Plasminogen = Plasminogen (Homo sapiens, UniProt P00747); experiment: Inhibition of human plasmin assessed as reduction in release of p-nitroaniline after 10 to 120 mins by Michaelis-Menten equation analysis; method in brief: as §3
Coagulation factor X = Coagulation factor X (Homo sapiens, UniProt P00742); experiment: Inhibition of human coagulation factor 10a assessed as reduction in release of p-nitroaniline after 10 to 120 mins by Michaelis-Menten equation analysis; method in brief: as §3
[12] = (§4) Volume of distribution at steady state in beagle dog plasma at 0.2 mg/kg, iv and 0.2 mg/kg, po by LC-MS/MS method; format: ADME, organism-based, Canis lupus familiaris; settings: beagle, plasma, read-out: Vdss; method in brief: as §1
[13] = as §2; format: ADME, organism-based, Canis lupus familiaris; settings: beagle, plasma; method in brief: as §1
[14] = (§5) Half life in beagle dog plasma at 0.2 mg/kg, iv and 0.2 mg/kg, po by LC-MS/MS method; format: ADME, organism-based, Canis lupus familiaris; settings: beagle, plasma; method in brief: as §1
Canis familiaris [15] = experiment: as §4; format: ADME, organism-based, Canis lupus familiaris; settings: in vivo; method in brief: as §1
Canis familiaris [16] = experiment: as §5; format: ADME, organism-based, Canis lupus familiaris; settings: in vivo; method in brief: as §1

Chain of Coagulation factor XI (P03951 19-387 limits assumed): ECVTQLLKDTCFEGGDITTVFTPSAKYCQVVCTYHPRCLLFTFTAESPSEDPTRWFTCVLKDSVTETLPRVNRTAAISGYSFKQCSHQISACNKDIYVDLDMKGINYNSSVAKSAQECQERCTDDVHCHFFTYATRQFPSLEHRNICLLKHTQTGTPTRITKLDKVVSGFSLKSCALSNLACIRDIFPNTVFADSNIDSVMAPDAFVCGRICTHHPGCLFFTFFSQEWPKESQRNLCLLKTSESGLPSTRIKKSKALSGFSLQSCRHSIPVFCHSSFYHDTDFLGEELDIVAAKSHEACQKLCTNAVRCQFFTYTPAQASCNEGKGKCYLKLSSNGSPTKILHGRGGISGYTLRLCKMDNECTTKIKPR
Chain of Coagulation factor XI (P03951 388-625 limits assumed): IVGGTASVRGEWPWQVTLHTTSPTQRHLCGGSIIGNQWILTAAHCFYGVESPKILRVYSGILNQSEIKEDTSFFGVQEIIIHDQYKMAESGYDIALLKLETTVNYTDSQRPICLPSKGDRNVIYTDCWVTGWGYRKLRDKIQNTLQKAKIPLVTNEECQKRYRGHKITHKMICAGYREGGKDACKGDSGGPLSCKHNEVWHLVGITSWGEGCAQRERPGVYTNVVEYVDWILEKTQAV
Chain of Coagulation factor IX (P00740 47-191 limits assumed): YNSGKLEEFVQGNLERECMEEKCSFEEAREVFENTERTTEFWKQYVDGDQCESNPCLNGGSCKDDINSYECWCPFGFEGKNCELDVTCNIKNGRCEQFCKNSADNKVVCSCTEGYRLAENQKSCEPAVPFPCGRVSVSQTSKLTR
Chain of Coagulation factor IX (P00740 227-461 limits assumed): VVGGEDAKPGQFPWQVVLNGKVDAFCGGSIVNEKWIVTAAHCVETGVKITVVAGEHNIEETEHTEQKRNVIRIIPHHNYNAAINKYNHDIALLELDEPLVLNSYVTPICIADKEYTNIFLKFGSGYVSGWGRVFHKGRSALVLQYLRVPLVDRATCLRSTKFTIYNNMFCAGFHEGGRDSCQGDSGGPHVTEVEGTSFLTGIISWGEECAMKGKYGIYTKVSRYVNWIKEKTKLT
Chain of Coagulation factor X (P00742 41-179 limits assumed): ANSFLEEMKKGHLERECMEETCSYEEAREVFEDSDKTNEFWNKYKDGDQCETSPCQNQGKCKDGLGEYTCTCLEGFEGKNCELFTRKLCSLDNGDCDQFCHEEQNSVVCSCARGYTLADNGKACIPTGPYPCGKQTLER
Chain of Coagulation factor X (P00742 235-488 limits assumed): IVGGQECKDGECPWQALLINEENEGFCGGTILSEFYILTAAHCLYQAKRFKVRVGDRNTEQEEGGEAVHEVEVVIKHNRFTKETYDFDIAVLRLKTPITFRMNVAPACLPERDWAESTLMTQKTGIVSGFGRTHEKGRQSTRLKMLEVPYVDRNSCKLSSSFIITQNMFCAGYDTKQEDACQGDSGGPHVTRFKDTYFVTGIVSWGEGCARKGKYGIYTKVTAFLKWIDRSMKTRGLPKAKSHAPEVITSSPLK
Chain of Plasminogen (P00747 97-580 limits assumed): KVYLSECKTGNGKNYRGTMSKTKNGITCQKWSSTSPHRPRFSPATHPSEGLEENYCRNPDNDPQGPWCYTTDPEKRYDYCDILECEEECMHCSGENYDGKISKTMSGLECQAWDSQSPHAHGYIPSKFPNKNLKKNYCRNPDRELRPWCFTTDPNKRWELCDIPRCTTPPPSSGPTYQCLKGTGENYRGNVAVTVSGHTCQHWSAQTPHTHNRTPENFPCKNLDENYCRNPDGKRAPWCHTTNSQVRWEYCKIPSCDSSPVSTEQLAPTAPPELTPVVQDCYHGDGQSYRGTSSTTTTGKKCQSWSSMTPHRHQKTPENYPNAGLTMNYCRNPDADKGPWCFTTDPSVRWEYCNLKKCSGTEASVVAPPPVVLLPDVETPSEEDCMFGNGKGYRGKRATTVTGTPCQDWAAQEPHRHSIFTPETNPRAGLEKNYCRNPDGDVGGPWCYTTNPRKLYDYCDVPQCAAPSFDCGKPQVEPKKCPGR
Chain of Plasminogen (P00747 581-810 limits assumed): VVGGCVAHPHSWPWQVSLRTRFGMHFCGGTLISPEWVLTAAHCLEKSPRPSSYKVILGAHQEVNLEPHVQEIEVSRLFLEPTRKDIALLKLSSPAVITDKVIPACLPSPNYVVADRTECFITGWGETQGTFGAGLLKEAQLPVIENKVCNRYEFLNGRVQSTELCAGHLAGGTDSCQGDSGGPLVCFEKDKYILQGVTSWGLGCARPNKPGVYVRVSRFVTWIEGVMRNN
Chain of Tissue-type plasminogen activator (P00750 whole entry): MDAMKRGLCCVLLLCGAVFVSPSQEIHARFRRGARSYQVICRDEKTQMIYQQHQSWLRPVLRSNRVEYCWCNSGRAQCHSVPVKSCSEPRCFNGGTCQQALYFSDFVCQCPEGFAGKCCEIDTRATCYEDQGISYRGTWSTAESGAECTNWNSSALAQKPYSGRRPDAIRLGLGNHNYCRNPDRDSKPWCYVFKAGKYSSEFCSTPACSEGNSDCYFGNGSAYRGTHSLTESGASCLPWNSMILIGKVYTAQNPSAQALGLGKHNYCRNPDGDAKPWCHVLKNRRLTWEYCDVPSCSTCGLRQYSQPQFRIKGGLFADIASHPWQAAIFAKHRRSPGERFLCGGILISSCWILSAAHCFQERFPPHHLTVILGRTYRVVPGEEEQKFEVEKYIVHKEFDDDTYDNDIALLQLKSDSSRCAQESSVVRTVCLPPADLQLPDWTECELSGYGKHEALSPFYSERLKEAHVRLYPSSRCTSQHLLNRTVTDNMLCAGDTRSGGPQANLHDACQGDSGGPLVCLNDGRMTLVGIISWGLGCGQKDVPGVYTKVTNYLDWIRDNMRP
Chain of Vitamin K-dependent protein C (P04070 43-197 limits assumed): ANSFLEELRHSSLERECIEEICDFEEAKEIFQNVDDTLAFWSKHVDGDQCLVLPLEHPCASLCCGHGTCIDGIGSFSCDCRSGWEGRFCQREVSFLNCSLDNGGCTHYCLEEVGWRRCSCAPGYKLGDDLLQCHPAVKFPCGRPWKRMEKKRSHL
Chain of Vitamin K-dependent protein C (P04070 212-461 limits assumed): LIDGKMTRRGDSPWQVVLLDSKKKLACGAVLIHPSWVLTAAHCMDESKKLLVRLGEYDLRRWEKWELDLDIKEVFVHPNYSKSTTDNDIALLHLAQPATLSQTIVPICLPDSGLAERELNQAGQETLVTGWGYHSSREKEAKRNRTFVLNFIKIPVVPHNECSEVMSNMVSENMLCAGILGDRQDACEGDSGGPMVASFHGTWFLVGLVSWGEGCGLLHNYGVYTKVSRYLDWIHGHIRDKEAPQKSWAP
Chain of Plasma kallikrein (P03952 20-390 limits assumed): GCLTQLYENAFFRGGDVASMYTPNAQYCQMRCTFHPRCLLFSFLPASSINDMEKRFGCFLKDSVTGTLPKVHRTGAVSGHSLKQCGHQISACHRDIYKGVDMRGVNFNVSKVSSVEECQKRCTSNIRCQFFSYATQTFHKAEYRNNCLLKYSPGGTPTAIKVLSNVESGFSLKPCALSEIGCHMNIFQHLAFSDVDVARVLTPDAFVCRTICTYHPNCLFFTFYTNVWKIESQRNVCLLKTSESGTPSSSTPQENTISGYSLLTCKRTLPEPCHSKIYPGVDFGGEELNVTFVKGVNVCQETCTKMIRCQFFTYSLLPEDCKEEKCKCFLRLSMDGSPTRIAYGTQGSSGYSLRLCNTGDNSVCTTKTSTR
Chain of Plasma kallikrein (P03952 391-638 limits assumed): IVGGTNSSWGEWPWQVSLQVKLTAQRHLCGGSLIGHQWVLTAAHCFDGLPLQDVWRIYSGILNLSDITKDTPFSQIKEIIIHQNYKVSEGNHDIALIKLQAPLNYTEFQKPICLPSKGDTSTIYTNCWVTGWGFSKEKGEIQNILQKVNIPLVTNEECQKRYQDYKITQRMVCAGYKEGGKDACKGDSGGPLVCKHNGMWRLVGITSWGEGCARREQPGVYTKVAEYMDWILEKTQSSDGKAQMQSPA

| SMILES | Ki (Coagulation factor XI) | EC1.5 (Plasma) | further results |
| --- | --- | --- | --- |
| NC[C@H]1CC[C@H](C(=O)N[C@@H](Cc2ccccc2)c2nc(-c3ccc4c(N)n[nH]c4c3)c(Cl)[nH]2)CC1 |  | 0.32 µM |  |
| COC(=O)Nc1ccc(-c2c[nH]c([C@H](Cc3ccccc3)NC(=O)/C=C/c3cc(Cl)ccc3-n3cnnn3)n2)cc1 |  | 8.6 µM | AUC [6]: 0.03 µM·h; clearance (Canis familiaris [7]): 21 mL/min/kg; bioavailability [8]: 10% |
| COC(=O)Nc1ccc(-c2cccc([C@H](Cc3ccccc3)NC(=O)[C@H]3CC[C@H](CN)CC3)c2)cc1 | 0.017 µM | 13 µM |  |
| NC[C@H]1CC[C@H](C(=O)NC(Cc2ccccc2)c2cc(-c3cccc(C(=O)O)c3)ccn2)CC1 (mixture of isomers) | 0.205 µM |  |  |
| COc1n[nH]c2ccc(-c3ccnc(C(Cc4ccccc4)NC(=O)[C@H]4CC[C@H](CN)CC4)c3)cc12 (mixture of isomers) | 0.087 µM | >40 µM |  |
| NC[C@H]1CC[C@H](C(=O)NC(Cc2ccccc2)c2cc(-c3ccc4[nH]nc(N)c4c3)ccn2)CC1 (mixture of isomers) | 0.053 µM | 26 µM |  |
| NC[C@H]1CC[C@H](C(=O)NC(Cc2ccccc2)c2cc(-c3ccc4[nH]ncc4c3)ccn2)CC1 (mixture of isomers) | 0.061 µM |  |  |
| NC[C@H]1CC[C@H](C(=O)NC(Cc2ccccc2)c2cc(-c3ccc(N)nc3)ccn2)CC1 (mixture of isomers) | 0.024 µM |  |  |
| NC[C@H]1CC[C@H](C(=O)NC(Cc2ccccc2)c2cc(-c3ccc4c(N)nccc4c3)ccn2)CC1 (mixture of isomers) | 0.144 µM |  |  |
| NC[C@H]1CC[C@H](C(=O)NC(Cc2ccccc2)c2cc(-c3ccc4c(N)ncnc4c3)ccn2)CC1 (mixture of isomers) | 0.01 µM | 2.8 µM |  |
| COC(=O)Nc1ccc(-c2ccnc(C(Cc3ccccc3)NC(=O)[C@H]3CC[C@H](CN)CC3)c2)cc1 (mixture of isomers) | 0.012 µM | 3.7 µM |  |
| NC[C@H]1CC[C@H](C(=O)NC(Cc2ccccc2)c2cc(-c3ccc4c(O)n[nH]c4c3)ccn2)CC1 (mixture of isomers) | 0.097 µM |  |  |
| NC[C@H]1CC[C@H](C(=O)NC(Cc2ccccc2)c2cc(-c3ccc4cn[nH]c4c3)ccn2)CC1 (mixture of isomers) | 0.087 µM | >40 µM |  |
| Cn1[nH]c2ccc(-c3ccnc(C(Cc4ccccc4)NC(=O)[C@H]4CC[C@H](CN)CC4)c3)cc2c1=O (mixture of isomers) | 0.11 µM |  |  |
| NC[C@H]1CC[C@H](C(=O)NC(Cc2ccccc2)c2cc(-c3ccc(N)cc3)ccn2)CC1 (mixture of isomers) | 0.056 µM | 35 µM |  |

More lines, main results first:

| Ki (Coagulation factor XI) | SMILES | EC1.5 (Plasma) | further results |
| --- | --- | --- | --- |
| 0.0072 µM | NC[C@H]1CC[C@H](C(=O)N[C@@H](Cc2ccccc2)c2cc(-c3ccc4c(N)n[nH]c4c3)ccn2)CC1 | 0.5 µM | Ki [1]: > 20.8 µM; t1/2 (Canis familiaris [2]): 1.2 h; clearance (Canis familiaris [3]): 50 mL/min/kg; bioavailability [4]: 0%; Vdss (Canis familiaris [5]): 3.4 L/kg |
| 0.0084 µM | COC(=O)Nc1ccc(-c2cncc([C@H](Cc3ccccc3)NC(=O)[C@H]3CC[C@H](CN)CC3)c2)cc1 | 1.3 µM |  |
| 0.0037 µM | NC[C@H]1CC[C@H](C(=O)N[C@@H](Cc2ccccc2)c2cc(-c3ccc4[nH]nc(O)c4c3)ccn2)CC1 | 0.4 µM | Ki [9]: > 30.2 µM; Ki [10]: > 21.9 µM; Ki [1]: > 20.8 µM; Ki (Coagulation factor IX): > 34.9 µM; Ki (Prothrombin): > 12.6 µM; Ki (Trypsin): 0.999 µM; Ki (Coagulation factor VII): > 15.2 µM; Ki (Plasma kallikrein): 0.55 µM; Ki [11]: > 14.1 µM; Ki (Plasminogen): > 22.1 µM; Ki (Coagulation factor X): > 9 µM |
| 0.0079 µM | COC(=O)Nc1ccc(-c2cc([C@H](Cc3ccccc3)NC(=O)[C@H]3CC[C@H](CN)CC3)ccn2)cc1 | 0.9 µM |  |
| 0.0038 µM | NC[C@H]1CC[C@H](C(=O)N[C@@H](Cc2ccccc2)c2cc(-c3ccc4c(N)noc4c3)ccn2)CC1 | 0.6 µM |  |
| 0.0032 µM | NC[C@H]1CC[C@H](C(=O)N[C@H](Cc2ccccc2)c2cc(-c3ccc4c(N)noc4c3)ccn2)CC1 |  |  |
| 0.0067 µM | COC(=O)Nc1ccc(-c2cc([C@H](Cc3ccccc3)NC(=O)/C=C/c3cc(Cl)ccc3-n3cnnn3)ncn2)cc1 | 21 µM | Vd [12]: 4 L/kg; AUC [6]: 0.23 µM·h; clearance [13]: 0.122 mL/min/kg; half-life [14]: 6.8 h; bioavailability [8]: 28% |
| 0.0024 µM | COC(=O)Nc1ccc(-c2cc([C@H](Cc3ccccc3)NC(=O)/C=C/c3cc(Cl)ccc3-n3cnnn3)[nH]c(=O)c2)cc1 | 2.8 µM | Vdss (Canis familiaris [15]): 1.6 L/kg; clearance (Canis familiaris [7]): 30 mL/min/kg; t1/2 (Canis familiaris [16]): 1.5 h; bioavailability [8]: 0% |
| 0.0075 µM | NC[C@H]1CC[C@H](C(=O)NC(Cc2ccccc2)c2cc(-c3ccc4[nH]nc(O)c4c3)ccn2)CC1 (mixture of isomers) | 0.5 µM |  |
| 0.0092 µM | NC[C@H]1CC[C@H](C(=O)NC(Cc2ccccc2)c2cc(-c3ccc4c(N)noc4c3)ccn2)CC1 (mixture of isomers) |  |  |
| 0.0053 µM | NC[C@H]1CC[C@H](C(=O)NC(Cc2ccccc2)c2cc(-c3ccc(N)c(C(=O)O)c3)ccn2)CC1 (mixture of isomers) | 0.8 µM |  |
